This is a sample that favours compounds with a hit; in the whole collection about 6.6% have one here.
BAP1 block: inhibitors of human BAP1 deubiquitinase | 72,000 tested, 0.48% active | Q92560 | recombinant BAP1, Ub-AMC hydrolysis fluorescence kinetic; active compounds read low | calls only at 20 µM;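 active means activity remaining at or below 50% of control, provided the compound also passes the data quality filters; inactive means the rest, including low values that fail the filters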;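 further: 100% = DMSO wells rate and 0% = substrate alone blank rate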
HER2 expr 66K: inhibitors of human Her2 kinase expression. SKBR-3 HER2 protein level, AlphaScreen, 18-24 h; active compounds read low. HER2 level % of control, % at 10 µM. 65,000 tested, 0.69% active. AID 645;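 active means HER2 level under 5% of the carrier-only control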;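 further: 100% = DMSO carrier and 0% = 500 nM PU-H71 HSP90 inhibitor; lower value means stronger loss of Her2 protein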
JNK3 inh: blocks human JNK3 kinase activity | P53779 | purified JNK3 kinase activity, HTS | inhibition, % at 8 µM | 60,000 tested, 0.61% active; in the data active means inhibition above about 17%;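 further: 0% = DMSO and 100% = reference inhibitor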
M1 antag: M1 muscarinic receptor (rat) antagonism; P08482; CHO-M1 cells, Fluo-4 calcium, ACh EC80 antagonist mode; active compounds read low; B-score at 10 µM; 64,000 tested, 3.4% active;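 active means calcium fluorescence response, raw or row-and-column corrected B-score, differing from the plate sample mean either way at a set confidence level, mostly lower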
Target sequence (P08482 whole entry, looked up): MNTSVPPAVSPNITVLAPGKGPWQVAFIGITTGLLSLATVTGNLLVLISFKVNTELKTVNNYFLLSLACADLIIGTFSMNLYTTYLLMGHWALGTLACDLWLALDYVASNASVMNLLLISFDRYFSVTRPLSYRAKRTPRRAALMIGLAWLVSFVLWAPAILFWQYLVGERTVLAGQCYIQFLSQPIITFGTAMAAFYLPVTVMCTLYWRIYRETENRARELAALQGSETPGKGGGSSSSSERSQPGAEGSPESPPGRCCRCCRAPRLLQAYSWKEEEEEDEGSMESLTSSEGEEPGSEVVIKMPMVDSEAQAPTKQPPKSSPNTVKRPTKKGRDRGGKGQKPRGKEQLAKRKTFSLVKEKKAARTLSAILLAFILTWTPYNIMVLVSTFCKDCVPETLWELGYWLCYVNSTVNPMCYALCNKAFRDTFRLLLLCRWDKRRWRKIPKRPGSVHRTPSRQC
HEK293 NFkB inh: lowers PMA/ionomycin-induced NF-kB signal in HEK293 cells | HEK-293 NF-kB luciferase reporter, luminescence | inhibition, % at 3 µM | 62,000 tested, 0.21% active;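 active means inhibition above the mean of all tested compounds plus 3 SD, cut at about 40% in these data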;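 further: 0% = stimulated DMSO wells and 100% = 10 µM reference inhibitor 5653914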
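Timing: 1 h pretreatment, 16 h stimulation, 37 °C; system: HEK-293 cells with stable firefly luciferase reporter driven by four HIV NF-kB elements; doses: 3 µM once, 0.30% DMSO; measured by: luciferase luminescence; control set: DMSO and 10 µM reference inhibitor; repeats: single test; reagent: PMA plus ionomycin mix as NF-kB-activating stimulus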
M1 agonist: activates the M1 muscarinic receptor; B-score at 10 µM; 64,000 tested, 3% active; CHO-M1 cells, Fluo-4 calcium fluorescence, agonist mode; active compounds read high;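 active means fluorescence rise, raw or as B-score row- and column-corrected plate score, outside the 99.7% band of its plate's samples, either direction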
Active calls of the source: *; i = inactive; . = no result shown; + = active, no number.

SMILES | BAP1 block | HER2 expr 66K | JNK3 inh | M1 antag | HEK293 NFkB inh | M1 agonist
Cc1c(NC(=O)C2(C)CCCCC2)c(=O)n(-c2ccccc2)n1C | i | 146 | 6 | -0.33 | 2 | -0.47
O=C(Nc1nc2ccccc2[nH]1)c1ccccc1F | i | 69 | 9 | 0.19 | 61* | -0.82
O=C(NC12CC3CC(CC(C3)C1)C2)N1CCC(O)CC1 | i | 92 | 4 | -0.017 | 10 | 0.43
COc1ccc(S(=O)(=O)Nc2ccc(S(=O)(=O)N3CCCCC3)cc2)cc1 | i | 91 | -1 | -0.72 | 17 | 0.058
COc1ccc(/C(O)=C2/C(=O)C(=O)N(CCN(C)C)C2c2ccccc2)cc1Cl (configuration not stated) | i | 95 | 4 | 1* | 2 | -0.8
COC(=O)CSc1nc(N)c2c3c(sc2n1)CCCC3 | i | 128 | 1 | -0.45 | . | 0.45
CC1=C(C(=O)OCc2ccco2)C(c2cc3c(cc2Br)OCO3)NC(=O)N1 (configuration not stated) | i | . | . | . | . | .
Cc1c(-n2c(=O)c3ccccc3c3ccccc3c2=O)cccc1[N+](=O)[O-] | i | . | . | . | . | .
CCc1cc(=O)oc2cc(C)cc(OC(=O)c3ccco3)c12 | i | 110 | 20* | 0.48 | -6 | 0.84
CN(C(=O)COc1ccc(Cl)cc1)c1ccccc1C(=O)O | i | . | . | . | . | .
O=C(NCCCN1CCN(c2cccc(Cl)c2)CC1)c1ccc(N2CCCC2=O)cc1 | i | 54 | . | -0.0049 | 17 | 0.7
Cc1cccc(-c2c3c(=O)n(C)c(=O)n(C)c3cn2C(C)C)c1 | i | 82 | -3 | 0.38 | 16 | 2.8*
COc1ccc(CC(=O)Nc2nc(C)cs2)cc1OC | i | 95 | 32* | 0.7 | 2 | -1.3
OC1CCC2OC1CCC2O (configuration not stated) | i | . | . | . | . | .
COc1ccc(CCNc2oc(COc3ccccc3F)nc2C#N)cc1 | i | -30* | 3 | -1.9 | 15 | -0.41
CC(C)C(=O)N(Cc1cc2ccccc2[nH]c1=O)C(C)(C)C | i | -27* | -6 | -0.029 | -1 | 0.38
CN1CCN(Cc2nc(N)nc(Nc3ccc4c(c3)OCCO4)n2)CC1 | i | 123 | 3 | 1.3* | 4 | 0.29
CCc1ccc(Cn2nnc(C(=O)Nc3ccc(OC)cc3OC)c2N)cc1 | i | 75 | 3 | -0.85 | 11 | 0.012
CCC1(C)Cc2c(sc3c2c(=O)n(C)c2nnc(SCc4ccccc4)n32)CO1 (configuration not stated) | i | 132 | 4 | 0.15 | . | -0.003
O=C(NCc1ccc(F)cc1)c1cccc([N+](=O)[O-])c1 | i | . | . | . | . | .
COc1ccc(CNC(=O)c2nn3c(c2Br)NC(c2ccc(Br)o2)CC3C(F)(F)F)cc1 (configuration not stated) | i | . | . | . | . | .
O=C(NCCN1CCCCCC1)c1ccc(N2CCCC2=O)cc1 | i | 75 | 5 | 2.3* | 11 | -1.1
CCCCC(C(=O)O)C(C)CC(=O)Nc1cccc(C(=O)O)c1 (configuration not stated) | i | -22* | -1 | 0.12 | . | -0.78
Cc1ccccc1-c1nc(CN2CCC(C(=O)NCCC3=CCCCC3)CC2)c(C)o1 | i | -16* | 5 | -0.12 | 3 | -0.031
N/C(=N\c1nc2ccccc2o1)NC(=O)c1ccc([N+](=O)[O-])c(Cl)c1 | i | . | . | . | . | .
SMILES | BAP1 block | HER2 expr 66K | JNK3 inh | M1 antag | HEK293 NFkB inh | M1 agonist
COc1cc(OC)cc(-c2nnc(SCC(=O)Nc3cc(C)on3)o2)c1 | i | 82 | -2 | 0.55 | -2 | -0.65
Cn1c(C(=O)N2CCN(c3cccc(C(F)(F)F)c3)CC2)cc2sccc21 | i | 113 | 5 | 0.17 | 3 | -0.33
CCCn1nc(Oc2nc(SC)nc(N(C)C)n2)ccc1=O | i | 88 | 4 | 2* | . | -0.84
O=C(CC1Nc2ccccc2NC1=O)NCc1cccnc1 (configuration not stated) | i | 95 | 2 | 1.4* | 11 | 1.2
Cc1cc(=O)oc2ccc(Oc3ccc(C#N)cc3[N+](=O)[O-])cc12 | i | . | . | . | . | .
Cn1c2ccccc2n2ncnc12 | i | . | . | . | . | .
CCN(c1ccccc1)S(=O)(=O)c1ccc(Oc2ccc(-n3ccnc3)cc2)nc1 | i | 77 | -7 | -1.7 | 98* | -0.95
CN1C(=O)C(C(=O)NC(C)(C)C)C2c3ccccc3OC13CCCCC23 (configuration not stated) | i | -30* | 3 | -0.44 | 24 | 0.092
CCOc1ccc(-c2nn[nH]n2)cc1 | i | 82 | -11 | 0.044 | 9 | 0.8
Cc1[nH]c2ccccc2c1NC(=O)CN1CCN(Cc2ccc3c(c2)OCO3)CC1 | i | 95 | -2 | . | -3 | .
O=C(Cn1nnc2ccccc21)NC1CCCCC1 | i | 142 | 3 | 0.0098 | 15 | 0.56
COc1ccc(Cc2nnc(NC(=O)Cc3cccs3)s2)cc1OC | + | 100 | 7 | 0.51 | 19 | -0.62
CCCn1nc(NC(=O)c2cccs2)c2cc3cc(OC)ccc3nc21 | . | 22 | -5 | -1.4 | -6 | 3.6*
Cn1cnnc1SCc1ccc(C(=O)O)cc1 | . | 148 | . | 2.1* | -9 | 1.2
Oc1ccc2ccccc2c1C=NCc1cn2ccsc2n1 | i | -11* | 5 | 0.2 | 16 | 0.63
COCc1cc(C)nc(SCC(=O)Nc2cc3c(cc2C#N)OCO3)c1C#N | i | 110 | 22* | 0.11 | 18 | 2.6
CCOC(=O)c1cnc2ccc(Cl)cc2c1N1CCN(C)CC1 | i | 127 | 32* | -0.65 | 6 | -2.5
Cc1ccc2nc(-c3cccc([N+](=O)[O-])c3)cc(C(=O)OCC(=O)c3ccccc3)c2c1 | i | . | . | . | . | .
COc1ccc2oc(=O)c(-c3nnc(NCc4ccco4)s3)cc2c1 | . | -11* | 7 | -0.047 | 13 | -1.4
Cc1ccc(NC(=O)CNc2cccc(C)c2C)c(C)c1 | i | -28* | -4 | 1.2 | 4 | 0.04
Cc1ccc(N2C(=O)CC(NCCc3cccc(Cl)c3)C2=O)cc1 (configuration not stated) | i | . | . | . | . | .
COc1ccc(C2C(C(C)=O)=C(O)C(=O)N2CCN(C)C)cc1OC (configuration not stated) | i | 114 | 3 | -0.35 | -7 | 0.15
N#CCCS(=O)(=O)c1nnnn1-c1ccccc1 | i | -1.1* | -1 | 0.51 | 34 | 0.31
COCCOC(=O)C(C#N)c1nc2ccccc2nc1N1CCCC1 (configuration not stated) | i | 110 | -7 | -0.55 | 8 | -1.5
O=C1/C(=N/n2cnnc2)c2ccccc2N1Cc1ccccc1 | i | -16* | -2 | 0.036 | 10 | -1
Cc1ccc(-c2nc(-c3ccccn3)no2)cc1 | i | 73 | -5 | -0.59 | 80* | 0.36

High-throughput results as filed in PubChem BioAssay.
